Each structure is given as a SMILES string. Active and inactive are the calls of the source. No cut-off for these calls is given here.

The record followed here is ChEMBL document CHEMBL3120143, “Use of 2'-spirocyclic ethers in HCV nucleoside design” (J Med Chem, 2014).

Data set [1] can be described thus: Cytotoxicity against human Lunet cells expressing ET subgenomic replicon after 4 days by Celltitre-Glo assay. It is filed as cell-based. Put shortly:
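ET-Lunet replicon cells, 3000 cells/well, incubated 4 days with serially diluted compound; proliferation/viability by CellTiter-Glo luminescence; CC50 = concentration giving 50% inhibition, curve-fitted.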

The test system of data set [2] is Hepatitis C virus. Put plainly: Antiviral activity against HCV genotype 1b infected in human ET-Lunet cells assessed as inhibition of HCV RNA replication after 4 days by firefly luciferase reporter gene assay. It is filed as functional, organism-based, Hepacivirus hominis. Conditions: 96 h. In short, it runs like this:
(§1)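 ET-Lunet cells carrying genotype 1b replicon seeded at 3000 cells/well, exposed 4 days to serially diluted compound; HCV RNA replication read as firefly luciferase luminescence (Bright-Glo). EC50 taken as concentration giving 50% inhibition, from curve fitting.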

Data set [3] has as its target RNA-directed RNA polymerase (Hepacivirus hominis, UniProt O39930, S282T). Put plainly: Inhibition of HCV genotype 1b recombinant NS5B RNA dependent RNA polymerase S282T mutant using IRES RNA as substrate after 30 mins by radioactive assay in presence of [alpha32p]UTP. Also noted: species or system Hepatitis C virus subtype 1b.
The nature of data set [4]: Inhibition of HCV genotype 1b wild type recombinant NS5B RNA dependent RNA polymerase using IRES RNA as substrate after 30 mins by radioactive assay in presence of [alpha32p]UTP. Also noted: species or system Hepatitis C virus subtype 1b. Put shortly: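 Recombinant genotype 1b NS5B (wild-type or S282T), 40 ng/μL, with 20 ng/μL genotype 1b (−) IRES RNA template. Mix holds 5 μM each of the four natural ribonucleotides plus [α-³²P]UTP, RNase inhibitor 1 unit/μL, 5 mM MgCl₂ and 2 mM DTT in 50 mM Hepes pH 7.5. Incubated at 27 °C for 30 min, then stopped with EDTA/NaCl/citrate. Radioactive RNA product quantified and IC50 fitted.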

Data set [5] deals with Hepatitis C virus. Put plainly: Antiviral activity against HCV genotype 1b infected in human ET-Lunet cells assessed as inhibition of HCV RNA replication up to 100 uM after 4 days by firefly luciferase reporter gene assay. Conditions: Hepacivirus hominis. It is filed as functional, organism-based. Put shortly:
as §1

Chain of RNA-directed RNA polymerase (O39930 entry or part of it S282T): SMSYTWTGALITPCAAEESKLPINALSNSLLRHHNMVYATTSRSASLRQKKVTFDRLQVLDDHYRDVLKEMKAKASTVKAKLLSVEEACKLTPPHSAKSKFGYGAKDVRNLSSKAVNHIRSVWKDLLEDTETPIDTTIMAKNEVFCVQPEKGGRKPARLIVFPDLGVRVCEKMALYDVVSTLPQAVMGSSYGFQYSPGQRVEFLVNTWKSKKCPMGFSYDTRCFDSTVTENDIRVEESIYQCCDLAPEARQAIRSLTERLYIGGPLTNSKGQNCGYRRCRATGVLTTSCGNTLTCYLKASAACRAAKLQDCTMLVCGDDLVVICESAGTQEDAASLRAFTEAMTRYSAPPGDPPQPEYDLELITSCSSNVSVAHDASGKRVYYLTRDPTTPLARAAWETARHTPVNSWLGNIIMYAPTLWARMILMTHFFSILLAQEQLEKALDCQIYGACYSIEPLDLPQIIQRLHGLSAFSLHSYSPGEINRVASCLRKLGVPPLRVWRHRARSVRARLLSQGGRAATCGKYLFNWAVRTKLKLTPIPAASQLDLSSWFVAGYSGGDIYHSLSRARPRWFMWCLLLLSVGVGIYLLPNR

Turning to `CCOC(=O)[C@H](C)N[P@](=O)(OC[C@H]1O[C@@H](n2cnc3c(OC)nc(N)nc32)[C@@]2(CCO2)[C@@H]1O)Oc1ccccc1`, the CC50 at 96 h in data set [1] is over 20 µM. In addition, the EC50 in the data set on Hepatitis C virus [2] turned out to be 0.86 µM.

In data set [1], `COc1nc(N)nc2c1ncn2[C@@H]1O[C@H](CO[P@@](=O)(N[C@@H](C)C(=O)OCc2ccccc2)Oc2ccccc2)[C@@H](O)[C@]12CCO2` displayed a CC50 at 96 h of over 20 µM. Further, the EC50 with Hepatitis C virus [2] stood at 8.65 µM.

In turn, `COc1nc(N)nc2c1ncn2[C@@H]1O[C@H](CO[P@](=O)(N[C@@H](C)C(=O)OCC(C)C)Oc2ccccc2)[C@@H](O)[C@]12CCO2` came in with a CC50 at 96 h in data set [1] of over 20 µM. In the data set on Hepatitis C virus [2], the EC50 is 4.42 µM.

Take `COc1nc(N)nc2c1ncn2[C@@H]1O[C@H](CO[P@@](=O)(N[C@@H](C)C(=O)OC2CCCC2)Oc2ccccc2)[C@@H](O)[C@]12CCO2`: the half-maximal cytotoxic concentration (CC50) at 96 h in data set [1] was over 20 µM. Besides, the EC50 with Hepatitis C virus [2] was 0.45 µM.

In turn, `CCCCOC(=O)[C@H](C)N[P@](=O)(OC[C@H]1O[C@@H](n2cnc3c(OC)nc(N)nc32)[C@@]2(CCO2)[C@@H]1O)Oc1ccccc1` showed a CC50 at 96 h in data set [1] of over 20 µM. Also, the concentration for a half-maximal effect (EC50) with Hepatitis C virus [2] stood at 0.27 µM.

`COC(=O)[C@H](C)NP(=O)(OC[C@H]1O[C@@H](n2ccc(=O)[nH]c2=O)[C@]2(CCO2)[C@@H]1O)Oc1ccccc1` (mixture of isomers) came in with a CC50 at 96 h in data set [1] of over 100 µM. Moreover, in the data set on Hepatitis C virus [2], the EC50 stood at 28.5 µM.

With `O=c1ccn([C@@H]2O[C@H](CO)[C@@H](O)[C@@]23CCO3)c(=O)[nH]1`, in data set [1], the CC50 at 96 h is over 100 µM. In addition, the EC50 with Hepatitis C virus [2] is over 100 µM.

With `COc1nc(N)nc2c1ncn2[C@@H]1O[C@H](CO[P@@](=O)(N[C@@H](C)C(=O)OC(C)C)Oc2ccccc2)[C@@H](O)[C@]12CCO2`, in data set [1], the CC50 at 96 h is over 20 µM. Besides, in the data set on Hepatitis C virus [2], the EC50 worked out at 0.0045 µM.

For the compound `COC(=O)[C@H](C)NP(=O)(OC[C@H]1O[C@@H](n2cnc3c(OC)nc(N)nc32)[C@@]2(CCO2)[C@@H]1O)Oc1ccccc1` (mixture of isomers), the cytotoxic concentration (CC50) at 96 h in data set [1] is over 20 µM. The EC50 in the data set on Hepatitis C virus [2] came out at 7.16 µM.

Compound `COc1nc(N)nc2c1ncn2[C@@H]1O[C@H](CO[P@](=O)(N[C@@H](C)C(=O)OC2CCCC2)Oc2ccccc2)[C@@H](O)[C@]12CCO2` had a 50% cytotoxic concentration (CC50) at 96 h in data set [1] of over 20 µM. In addition, in the data set with Hepatitis C virus [2], the 50% effective concentration (EC50) amounted to 0.67 µM.

Take `O=c1ccn([C@@H]2O[C@H](CO)[C@@H](O)[C@]23CCO3)c(=O)[nH]1`: in data set [1], the CC50 at 96 h was over 100 µM. Further, the EC50 in the data set with Hepatitis C virus [2] was over 100 µM.

Take `Nc1nc2c(ncn2[C@@H]2O[C@H](COP(=O)(O)OP(=O)(O)OP(=O)(O)O)[C@@H](O)[C@]23CCO3)c(=O)[nH]1`: the IC50 in data set [3] came out at 10.4 µM; in data set [4], 9.5 µM.

Regarding `COC(=O)[C@H](C)NP(=O)(OC[C@H]1O[C@@H](n2ccc(=O)[nH]c2=O)[C@@]2(CCO2)[C@@H]1O)Oc1ccccc1` (mixture of isomers), the CC50 at 96 h in data set [1] is over 100 µM. Moreover, in the data set on Hepatitis C virus [2], the EC50 is 16.7 µM.

As for `CCCCOC(=O)[C@H](C)N[P@@](=O)(OC[C@H]1O[C@@H](n2cnc3c(OC)nc(N)nc32)[C@@]2(CCO2)[C@@H]1O)Oc1ccccc1`, the cytotoxic concentration (CC50) at 96 h in data set [1] is over 20 µM. Further, the EC50 with Hepatitis C virus [2] was 3.1 µM.

The compound `Nc1ccn([C@@H]2O[C@H](CO)[C@@H](O)[C@]23CCCO3)c(=O)n1` registered a CC50 at 96 h in data set [1] of over 100 µM. Moreover, in the data set with Hepatitis C virus [2], the EC50 is over 100 µM.

As to `Nc1ccn([C@@H]2O[C@H](CO)[C@@H](O)[C@]23CCO3)c(=O)n1`, in data set [1], the CC50 at 96 h was over 100 µM. Moreover, in the data set with Hepatitis C virus [2], the EC50 was 56.6 µM.

Turning to `Nc1ccn([C@@H]2O[C@H](COP(=O)(O)OP(=O)(O)OP(=O)(O)O)[C@@H](O)[C@]23CCCO3)c(=O)n1`, the IC50 in data set [3] is over 100 µM; in data set [4], 45.3 µM.

With `COc1nc(N)nc2c1ncn2[C@@H]1O[C@H](CO[P@@](=O)(N[C@@H](C)C(=O)OCC(C)(C)C)Oc2ccccc2)[C@@H](O)[C@]12CCO2`, in data set [1], the CC50 at 96 h was over 20 µM. In the data set with Hepatitis C virus [2], the EC50 amounted to 1.02 µM.

Compound `COc1nc(N)nc2c1ncn2[C@@H]1O[C@H](CO[P@@](=O)(N[C@@H](C)C(=O)OCC(C)C)Oc2ccccc2)[C@@H](O)[C@]12CCO2` yielded a CC50 at 96 h in data set [1] of over 20 µM. Moreover, the EC50 in the data set with Hepatitis C virus [2] was found to be 0.57 µM.

In turn, `COC(=O)[C@H](C)NP(=O)(OC[C@H]1O[C@@H](n2ccc(=O)[nH]c2=O)[C@@]2(CCCO2)[C@@H]1O)Oc1ccccc1` (mixture of isomers) registered a CC50 at 96 h in data set [1] of over 100 µM. Also, the concentration for a half-maximal effect (EC50) with Hepatitis C virus [2] is 28.3 µM.

In data set [1], `COc1nc(N)nc2c1ncn2[C@@H]1O[C@H](CO[P@](=O)(N[C@@H](C)C(=O)OC(C)C)Oc2ccccc2)[C@@H](O)[C@]12CCO2` had a CC50 at 96 h of over 20 µM. Also, the EC50 in the data set with Hepatitis C virus [2] turned out to be 4.52 µM.

`Nc1ccn([C@@H]2O[C@H](COP(=O)(O)OP(=O)(O)OP(=O)(O)O)[C@@H](O)[C@]23CCO3)c(=O)n1`: the IC50 was over 100 µM in data set [3] and 8.48 µM in data set [4].

With `COc1nc(N)nc2c1ncn2[C@@H]1O[C@H](CO[P@](=O)(N[C@@H](C)C(=O)OCC(C)(C)C)Oc2ccccc2)[C@@H](O)[C@]12CCO2`, the 50% cytotoxic concentration (CC50) at 96 h in data set [1] is over 20 µM. Besides, the EC50 with Hepatitis C virus [2] was 9.31 µM.

Consider `COc1nc(N)nc2c1ncn2[C@@H]1O[C@H](COP(=O)(O)OP(=O)(O)OP(=O)(O)O)[C@@H](O)[C@@]1(C)F`, for which the IC50 in data set [3] was found to be 5.31 µM; in data set [4], 4.2 µM.

On to `Nc1nc2c(ncn2[C@@H]2O[C@H](CO)[C@@H](O)[C@]23CCO3)c(=O)[nH]1`, for which, in the data set on Hepatitis C virus [5], the inhibition entry was “inactive”.

With `COc1nc(N)nc2c1ncn2[C@@H]1O[C@H](CO)[C@@H](O)[C@]12CCO2`, the inhibition entry in the data set with Hepatitis C virus [5] was “inactive”.

The compound `COc1nc(N)nc2c1ncn2[C@@H]1O[C@H](CO[P@](=O)(N[C@@H](C)C(=O)OCc2ccccc2)Oc2ccccc2)[C@@H](O)[C@]12CCO2` had a 50% cytotoxic concentration (CC50) at 96 h in data set [1] of over 20 µM. In addition, the 50% effective concentration (EC50) in the data set on Hepatitis C virus [2] is 11.7 µM.

In turn, `COc1nc(N)nc2c1ncn2[C@@H]1O[C@H](COP(=O)(N[C@@H](C)C(=O)OCC(C)(C)C)Oc2cccc3ccccc23)[C@@H](O)[C@]12CCO2` (mixture of isomers) yielded a CC50 at 96 h in data set [1] of over 20 µM. Moreover, in the data set on Hepatitis C virus [2], the EC50 came to 0.31 µM.

On to `O=c1ccn([C@@H]2O[C@H](COP(=O)(O)OP(=O)(O)OP(=O)(O)O)[C@@H](O)[C@]23CCO3)c(=O)[nH]1`, for which the values for the IC50 in data set [3] and in data set [4] were over 100 µM and 39.4 µM, respectively.

On to `O=c1ccn([C@@H]2O[C@H](COP(=O)(O)OP(=O)(O)OP(=O)(O)O)[C@@H](O)[C@@]23CCCO3)c(=O)[nH]1`, for which the IC50 in data set [4] was over 100 µM.

Take `Nc1ccn([C@@H]2O[C@H](CO)[C@@H](O)[C@@]23CCO3)c(=O)n1`: the 50% cytotoxic concentration (CC50) at 96 h in data set [1] is over 100 µM. Besides, in the data set on Hepatitis C virus [2], the concentration for a half-maximal effect (EC50) is over 100 µM.

As for `Nc1ccn([C@@H]2O[C@H](COP(=O)(O)OP(=O)(O)OP(=O)(O)O)[C@@H](O)[C@@]23CCCO3)c(=O)n1`, in data set [4], the IC50 is over 100 µM.

`CC(C)OC(=O)[C@H](C)NP(=O)(OC[C@H]1O[C@@H](n2ccc(N)nc2=O)[C@@]2(CCO2)[C@@H]1O)Oc1ccccc1` (stereo partly drawn): the CC50 at 96 h in data set [1] was over 100 µM. In addition, the EC50 in the data set with Hepatitis C virus [2] was 16.7 µM.

With `O=c1ccn([C@@H]2O[C@H](CO)[C@@H](O)[C@]23CCCO3)c(=O)[nH]1`, the CC50 at 96 h in data set [1] is over 100 µM. For the same compound, in the data set on Hepatitis C virus [2], the EC50 was over 100 µM.

Consider `O=c1ccn([C@@H]2O[C@H](CO)[C@@H](O)[C@@]23CCCO3)c(=O)[nH]1`, for which the CC50 at 96 h in data set [1] is over 100 µM. Besides, the EC50 in the data set with Hepatitis C virus [2] amounted to 14.9 µM.

With `Nc1ccn([C@@H]2O[C@H](COP(=O)(O)OP(=O)(O)OP(=O)(O)O)[C@@H](O)[C@@]23CCO3)c(=O)n1`, the concentration for half-maximal inhibition (IC50) in data set [4] was over 100 µM.

For `COC(=O)[C@H](C)NP(=O)(OC[C@H]1O[C@@H](n2ccc(=O)[nH]c2=O)[C@]2(CCCO2)[C@@H]1O)Oc1ccccc1` (mixture of isomers), the 50% cytotoxic concentration (CC50) at 96 h in data set [1] was over 100 µM. In addition, in the data set with Hepatitis C virus [2], the EC50 was 20.6 µM.

In the case of `C[C@@]1(F)[C@H](O)[C@@H](CO)O[C@H]1n1ccc(N)nc1=O`, the IC50 came to 56.7 µM in data set [3] and 8.41 µM in data set [4].

For the compound `Nc1ccn([C@@H]2O[C@H](CO)[C@@H](O)[C@@]23CCCO3)c(=O)n1`, the half-maximal cytotoxic concentration (CC50) at 96 h in data set [1] was over 100 µM. The EC50 with Hepatitis C virus [2] is over 100 µM.
